In ChEMBL document CHEMBL1130247, “Antirhino/enteroviral vinylacetylene benzimidazoles: a study of their activity and oral plasma levels in mice” (J Med Chem, 1997):
Values after ≈ are worked out from the molar mass of the structure shown.

Key:
[1] = Antiviral activity against human rhinovirus 14 (HRV-14) using CPE/XTT assay in human tumor cell lines.; assay type: organism-based, human rhinovirus type 14; conditions: read-out: TC50 (the source's name)
How it was run: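 Cytopathic-effect assay run by an earlier published method, except that surviving host cells were quantified with XTT substrate instead of crystal violet staining.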

rhinovirus B14 = assay: Antiviral activity against human rhinovirus 14 using plaque reduction assay in HeLa cell lines; assay type: functional, organism-based, human rhinovirus type 14; conditions: Rhinovirus B
[2] = Oral plasma concentration in mice at 100 mg/kg dosage within 4-hr time frame.; assay type: ADME, organism-based; design: route oral, dose 100 mg/kg; conditions: mouse
Human rhinovirus sp. [3] = assay: Antiviral activity against human rhinovirus 1A; assay type: functional, organism-based
Coxsackievirus [4] = assay: Antiviral activity against coxsackie virus A21M; assay type: functional, organism-based
Coxsackievirus [5] = assay: Antiviral activity against coxsackie virus A21; assay type: functional, organism-based
How it was run: (§1)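 HeLa monolayers in MEM with 5% FBS and 10 mM MgSO4, infected with virus for 1–2 h at room temperature. Overlay of 1.5% agarose mixed 1:1 with 2× MEM (2% FBS) holding graded compound concentrations, diluted in DMSO from a 20 mg/mL stock. Incubated at 37 °C until DMSO-control plaques reached optimal size. Formalin-fixed, crystal violet-stained, plaques counted in duplicate wells. IC50 by Reed–Muench.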

Coxsackievirus [6] = assay: Antiviral activity against coxsackie virus B3; assay type: functional, organism-based; how it was run: as §1
Enterovirus C = assay: Antiviral activity against poliovirus 1; assay type: functional, organism-based; how it was run: as §1
Human rhinovirus sp. [7] = assay: Antiviral activity against human rhinovirus 2; assay type: functional, organism-based
Human rhinovirus sp. [8] = assay: Antiviral activity against human rhinovirus 16; assay type: functional, organism-based
[9] = Oral bioavailability in monkey; assay type: ADME, organism-based; conditions: primates, in vivo
HeLa = assay: Antiviral activity against poliovirus 1 using PV-1 plaque reduction assay in HeLa cell lines; assay type: functional, cell-based; conditions: Homo sapiens; how it was run: as §1

SMILES	CC50 [1] [µg/mL]	IC50 (rhinovirus B14) [µg/mL]	Cmax [2] [ng/mL]	IC50 (Human rhinovirus sp. [3]) [µg/mL]	IC50 (Coxsackievirus [4]; Coxsackievirus, read-out: IC50) [µg/mL]	IC50 (Coxsackievirus [5]) [µg/mL]	IC50 (Coxsackievirus [6]) [µg/mL]	IC50 (Enterovirus C) [µg/mL]	IC50 (Human rhinovirus sp. [7]) [µg/mL]	IC50 (Human rhinovirus sp. [8]) [µg/mL]	bioavailability [9] [%]	IC50 (HeLa) [µg/mL]	IC50 (Coxsackievirus [4]) [µg/mL]
C#C/C=C(\c1ccccc1)c1ccc2nc(N)n(S(=O)(=O)C(C)C)c2c1F	57 (≈ 149 µM)	2.8 (≈ 7.3 µM)	520										
CC(C)S(=O)(=O)n1c(N)nc2ccc(C(=O)c3cccc(F)c3)cc21	15.9 (≈ 44 µM)	2.1 (≈ 5.81 µM)											
C#C/C=C(\c1ccc(OC)c(F)c1)c1ccc2nc(N)n(S(=O)(=O)C(C)C)c2c1	5.5 (≈ 13.3 µM)	0.061 (≈ 0.148 µM)	9200	0.049 (≈ 0.119 µM)	0.029 (≈ 0.0701 µM)	0.032 (≈ 0.0774 µM)	0.035 (≈ 0.0846 µM)	0.016 (≈ 0.0387 µM)	0.054 (≈ 0.131 µM)	0.06 (≈ 0.145 µM)			
C/C=C(\c1ccccc1)c1ccc2nc(N)n(S(=O)(=O)C(C)C)c2c1			5100										
C#C/C=C(\c1ccc(OC)cc1)c1ccc2nc(N)n(S(=O)(=O)C(C)C)c2c1	5.2 (≈ 13.1 µM)	0.059 (≈ 0.149 µM)		0.03 (≈ 0.0759 µM)	0.051 (≈ 0.129 µM)	0.047 (≈ 0.119 µM)	0.055 (≈ 0.139 µM)	0.04 (≈ 0.101 µM)	0.041 (≈ 0.104 µM)	0.029 (≈ 0.0733 µM)			
C#C/C=C(\c1cccc(F)c1)c1ccc2nc(N)n(S(=O)(=O)N(C)C)c2c1	> 100	0.061 (≈ 0.159 µM)	8400	0.053 (≈ 0.138 µM)	0.09 (≈ 0.234 µM)	0.1 (≈ 0.26 µM)	0.07 (≈ 0.182 µM)	0.047 (≈ 0.122 µM)	0.05 (≈ 0.13 µM)	0.04 (≈ 0.104 µM)			
C#C/C=C(\c1cccc(C(F)(F)F)c1)c1ccc2nc(N)n(S(=O)(=O)C(C)C)c2c1	> 100	0.4 (≈ 0.923 µM)	4900										
C#C/C=C(\c1ccccc1)c1cc2c(cc1F)nc(N)n2S(=O)(=O)C(C)C	13 (≈ 33.9 µM)		16000								46	1.5 (≈ 3.91 µM)	
C#C/C=C(\c1ccc(C)cc1)c1ccc2nc(N)n(S(=O)(=O)C(C)C)c2c1	5.7 (≈ 15 µM)	0.075 (≈ 0.198 µM)	610										
CC(C)S(=O)(=O)n1c(N)nc2ccc(/C(=N/O)c3ccccc3)cc21 [ENVIROXIME]			890										
CC#C/C=C(\c1cccc(F)c1)c1ccc2nc(N)n(S(=O)(=O)C(C)C)c2c1	3.1 (≈ 7.8 µM)	0.26 (≈ 0.654 µM)	640	0.14 (≈ 0.352 µM)	0.36 (≈ 0.906 µM)	0.33 (≈ 0.83 µM)	0.19 (≈ 0.478 µM)	0.12 (≈ 0.302 µM)	0.28 (≈ 0.704 µM)	0.09 (≈ 0.226 µM)			
C#C/C=C(\c1ccccc1)c1ccc2nc(N)n(S(=O)(=O)C(C)C)c2c1	11 (≈ 30.1 µM)	0.094 (≈ 0.257 µM)		0.033 (≈ 0.0903 µM)	0.089 (≈ 0.244 µM)	0.037 (≈ 0.101 µM)	0.1 (≈ 0.274 µM)	0.037 (≈ 0.101 µM)	0.065 (≈ 0.178 µM)	0.039 (≈ 0.107 µM)			
C#C/C=C(\c1ccc(N(C)C)cc1)c1ccc2nc(N)n(S(=O)(=O)C(C)C)c2c1	5.3 (≈ 13 µM)	0.117 (≈ 0.286 µM)	210	0.048 (≈ 0.117 µM)	0.13 (≈ 0.318 µM)	0.14 (≈ 0.343 µM)	0.06 (≈ 0.147 µM)	0.059 (≈ 0.144 µM)	0.06 (≈ 0.147 µM)	0.08 (≈ 0.196 µM)			
C#C/C=C(\c1ccc(OC(F)(F)F)cc1)c1ccc2nc(N)n(S(=O)(=O)C(C)C)c2c1	18 (≈ 40 µM)	0.55 (≈ 1.22 µM)	2000	0.26 (≈ 0.578 µM)	0.5 (≈ 1.11 µM)	0.22 (≈ 0.489 µM)	0.7 (≈ 1.56 µM)	0.27 (≈ 0.601 µM)	0.35 (≈ 0.779 µM)	0.22 (≈ 0.489 µM)			
C#C/C=C(\c1ccc(F)c(F)c1)c1ccc2nc(N)n(S(=O)(=O)C(C)C)c2c1	19 (≈ 47.3 µM)	0.19 (≈ 0.473 µM)	2900	0.12 (≈ 0.299 µM)	0.22 (≈ 0.548 µM)	0.247 (≈ 0.615 µM)	0.1 (≈ 0.249 µM)	0.082 (≈ 0.204 µM)	0.23 (≈ 0.573 µM)	0.55 (≈ 1.37 µM)			
C#C/C=C(/c1ccc2nc(N)n(S(=O)(=O)C(C)C)c2c1)c1cc(F)ccc1F	63 (≈ 157 µM)	0.11 (≈ 0.274 µM)	9300	0.096 (≈ 0.239 µM)	0.1 (≈ 0.249 µM)	0.069 (≈ 0.172 µM)	0.1 (≈ 0.249 µM)	0.032 (≈ 0.0797 µM)	0.079 (≈ 0.197 µM)	0.099 (≈ 0.247 µM)			
C#C/C=C(\c1cccc(Cl)c1)c1ccc2nc(N)n(S(=O)(=O)C(C)C)c2c1	20 (≈ 50 µM)	0.21 (≈ 0.525 µM)	18000	0.13 (≈ 0.325 µM)	0.18 (≈ 0.45 µM)	0.23 (≈ 0.575 µM)	0.17 (≈ 0.425 µM)	0.15 (≈ 0.375 µM)	0.12 (≈ 0.3 µM)	0.19 (≈ 0.475 µM)			
C#C/C=C(\c1cccc(F)c1)c1ccc2nc(N)n(S(=O)(=O)C(C)C)c2c1	5.3 (≈ 13.8 µM)	0.06 (≈ 0.156 µM)	12000	0.027 (≈ 0.0704 µM)	0.046 (≈ 0.12 µM)	0.085 (≈ 0.222 µM)	0.032 (≈ 0.0835 µM)	0.037 (≈ 0.0965 µM)	0.069 (≈ 0.18 µM)	0.057 (≈ 0.149 µM)			
C#C/C=C(\c1cc(F)cc(F)c1)c1ccc2nc(N)n(S(=O)(=O)C(C)C)c2c1	32 (≈ 79.7 µM)	0.17 (≈ 0.423 µM)	18000	0.12 (≈ 0.299 µM)	0.23 (≈ 0.573 µM)	0.19 (≈ 0.473 µM)	0.14 (≈ 0.349 µM)	0.12 (≈ 0.299 µM)	0.18 (≈ 0.448 µM)	0.26 (≈ 0.648 µM)			
C#C/C=C(\c1ccc(F)cc1)c1ccc2nc(N)n(S(=O)(=O)C(C)C)c2c1	5.8 (≈ 15.1 µM)	0.13 (≈ 0.339 µM)	9200	0.078 (≈ 0.203 µM)		0.1 (≈ 0.261 µM)	0.095 (≈ 0.248 µM)	0.067 (≈ 0.175 µM)	0.091 (≈ 0.237 µM)	0.098 (≈ 0.256 µM)	23		0.062 (≈ 0.162 µM)
C#C/C=C(/c1ccc2nc(N)n(S(=O)(=O)C(C)C)c2c1)c1ccccc1F	66 (≈ 172 µM)	0.092 (≈ 0.24 µM)	9200	0.035 (≈ 0.0913 µM)	0.1 (≈ 0.261 µM)	0.079 (≈ 0.206 µM)	0.05 (≈ 0.13 µM)	0.045 (≈ 0.117 µM)	0.05 (≈ 0.13 µM)	0.07 (≈ 0.183 µM)			
